Results published in ChEMBL document CHEMBL3046488, “Synthesis of 3-(4-Bromobenzyl)-5-(aryl methylene)-5H-furan-2-ones and their activity as inhibitors of the photosynthetic electron transport chain” (2007).
Activity calls are given as the source filed them. The calls are words filed in the database; no cut-off is given here.

Legend:
[1] = test system: Auxenochlorella protothecoides; test: In vivo inhibition of photosynthetic activity in intact Auxenochlorella protothecoides ATCC 30411 cells assessed as light-driven oxygen evolution rate at 100 uM measured at 24 degC every 15 sec upto 8 min by polarographic analysis in presence of 0.001% Triton X-100 (reference value: 100 +/-5.1%); format: functional; set-up: scale not given: the % may be the effect or the level left
[2] = test system: Auxenochlorella protothecoides; test: In vivo inhibition of photosynthetic activity in intact Auxenochlorella protothecoides ATCC 30411 cells assessed as light-driven oxygen evolution rate at 10 uM measured at 24 degC every 15 sec upto 8 min by polarographic analysis in presence of 0.001% Triton X-100 (reference value: 100 +/-5.1%); format: functional; set-up: scale not given: the % may be the effect or the level left
[3] = test system: Auxenochlorella protothecoides; test: In vivo inhibition of photosynthetic activity in intact Auxenochlorella protothecoides ATCC 30411 cells assessed as light-driven oxygen evolution rate at 100 uM measured at 24 degC every 15 sec upto 8 min by polarographic analysis in absence of detergent (reference value: 100 +/-5.9%); format: functional; set-up: scale not given: the % may be the effect or the level left
[4] = test system: Auxenochlorella protothecoides; test: In vivo inhibition of photosynthetic activity in intact Auxenochlorella protothecoides ATCC 30411 cells assessed as light-driven oxygen evolution rate at 10 uM measured at 24 degC every 15 sec upto 8 min by polarographic analysis in absence of detergent (reference value: 100 +/-5.9%); format: functional; set-up: scale not given: the % may be the effect or the level left
Spinacia oleracea [5] = test: (§1) In vitro inhibition of basal rate of photosynthetic electron transport (Hill reaction) in active intact chloroplast thylakoid membrane of Spinacia oleracea (spinach) leaves assessed as light-driven ferricyanide reduction at 10 uM measured at 24 degC at 30 secs intervals for 10 min (reference value: 100 +/-3.1%); set-up: scale not given: the % may be the effect or the level left
Spinacia oleracea [6] = test: as §1, with “at 5” for “at 10”; set-up: scale not given: the % may be the effect or the level left
Spinacia oleracea [7] = test: In vitro inhibition of basal rate of photosynthetic electron transport (Hill reaction) in active intact chloroplast thylakoid membrane of Spinacia oleracea (spinach) leaves assessed as inhibition of light-driven ferricyanide reduction at 10 uM measured at 24 degC at 30 secs intervals for 10 min in presence of 0.25 to 1 mM uncoupler, NH4Cl
How it was run: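 A fixed compound concentration was tested in the spinach thylakoid ferricyanide-reduction assay at increasing NH4Cl (uncoupler) levels. Activity is expressed as % of untreated samples containing the same amount of uncoupler, mean ± SE over at least six replications from two independent experiments.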

Spinacia oleracea [8] = test: In vitro inhibition of uncoupled electron transport in active intact chloroplast thylakoid membrane of Spinacia oleracea (spinach) leaves assessed as light-driven ferricyanide reduction at 10 uM measured at 24 degC at 30 secs intervals for 10 min (reference value: 100 +/-4.1%); set-up: scale not given: the % may be the effect or the level left
Spinacia oleracea [9] = test: In vitro inhibition of phosphorylating electron transport in active intact chloroplast thylakoid membrane of Spinacia oleracea (spinach) leaves assessed as light-driven ferricyanide reduction at 10 uM measured at 24 degC at 30 secs intervals for 10 min (reference value: 100 +/-3.8%); set-up: scale not given: the % may be the effect or the level left
Spinacia oleracea [10] = test: In vitro inhibition of basal rate of photosynthetic electron transport (Hill reaction) in active intact chloroplast thylakoid membrane of Spinacia oleracea (spinach) leaves assessed as inhibition of light-driven ferricyanide reduction at >10 uM measured at 24 degC at 30 secs intervals for 10 min

Structure (SMILES)	Activity (Spinacia oleracea [5])	Activity (Spinacia oleracea [6])	also measured
CN(C)C(=O)Nc1ccc(Cl)c(Cl)c1 [DCMU]	4.9%	6.8%	Activity [1]: 20.7%; Activity [2]: 32.2%; Activity [3]: 38.5%; Activity [4]: 49.9%
O=C1O/C(=C\c2ccc3c(c2)OCO3)C=C1Cc1ccc(Br)cc1	91%	91.1%	–
O=C1OC(=Cc2ccccc2)C=C1Cc1ccc(Br)cc1	42.9%	54.1%	Activity [1]: 74.2%; Activity [3]: 82.6%; inhibition (Spinacia oleracea [7]): inactive; Activity (Spinacia oleracea [8]): 95.6%; Activity (Spinacia oleracea [9]): 47.9%; inhibition (Spinacia oleracea [10]): inactive
N#Cc1ccc(C=C2C=C(Cc3ccc(Br)cc3)C(=O)O2)cc1	101%	100%	–
O=C1OC(=Cc2ccc(C(F)(F)F)cc2)C=C1Cc1ccc(Br)cc1	48.8%	71.7%	Activity [1]: 89.5%; Activity [3]: 94.5%; Activity (Spinacia oleracea [8]): 79.8%; Activity (Spinacia oleracea [9]): 52.1%; inhibition (Spinacia oleracea [10]): inactive
O=C1OC(=Cc2cccc([N+](=O)[O-])c2)C=C1Cc1ccc(Br)cc1	66.9%	72.6%	–

Second part, led by results:

Activity (Spinacia oleracea [5])	Activity (Spinacia oleracea [6])	Structure (SMILES)	also measured
79.9%	84.2%	COc1cc(OC)c(/C=C2\C=C(Cc3ccc(Br)cc3)C(=O)O2)c(OC)c1	–
71%	94.1%	COc1ccc(OC)c(/C=C2\C=C(Cc3ccc(Br)cc3)C(=O)O2)c1	–
68.5%	74%	O=C1OC(=Cc2ccc(F)cc2)C=C1Cc1ccc(Br)cc1	–
69.7%	72.8%	Cc1cccc(/C=C2\C=C(Cc3ccc(Br)cc3)C(=O)O2)c1	–
89.4%	94.1%	O=C1OC(=Cc2ccc(Cl)cc2)C=C1Cc1ccc(Br)cc1	–
91%	94.7%	CN(C)c1ccc(C=C2C=C(Cc3ccc(Br)cc3)C(=O)O2)c(Cl)c1	–
92%	95.4%	O=C1OC(=Cc2ccc(Br)cc2)C=C1Cc1ccc(Br)cc1	–
